{
  "source": "ChEMBL document CHEMBL4229344",
  "about": "(Eur J Med Chem, 2018)",
  "key": {"[1]": {"tested_on": "Tyrosine-protein kinase ABL1 (Homo sapiens), P00519 [F317I]", "assay": "Binding affinity to human phosphorylated ABL1 F317I mutant (S229 to K512 residues) expressed in mammalian expression system assessed as residual binding level at 1 uM by Kinomescan method relative to control", "how_it_was_run": "(§1)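 Single-concentration (1 μM) competition-binding screen run by KINOMEscan against a panel of 468 purified kinases and mutants. The read-out is the relative binding activity of the test compound to each kinase.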"}, "[2]": {"target": "Mitogen-activated protein kinase kinase kinase 5 (Homo sapiens) (UniProt Q99683)", "assay": "Binding affinity to wild-type human partial length ASK1 (E648 to S964 residues) expressed in bacterial expression system assessed as residual binding level at 1 uM by Kinomescan method relative to control", "how_it_was_run": "(§2)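 Single-concentration KINOMEscan (DiscoverX) binding screen at 1 μM against a panel of 468 purified kinases and mutants. The read-out is binding relative to control.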"}, "[3]": {"target": "Bone morphogenetic protein receptor type-1A (Homo sapiens) (UniProt P36894)", "sequence (P36894 whole entry, the tested form may be a part)": "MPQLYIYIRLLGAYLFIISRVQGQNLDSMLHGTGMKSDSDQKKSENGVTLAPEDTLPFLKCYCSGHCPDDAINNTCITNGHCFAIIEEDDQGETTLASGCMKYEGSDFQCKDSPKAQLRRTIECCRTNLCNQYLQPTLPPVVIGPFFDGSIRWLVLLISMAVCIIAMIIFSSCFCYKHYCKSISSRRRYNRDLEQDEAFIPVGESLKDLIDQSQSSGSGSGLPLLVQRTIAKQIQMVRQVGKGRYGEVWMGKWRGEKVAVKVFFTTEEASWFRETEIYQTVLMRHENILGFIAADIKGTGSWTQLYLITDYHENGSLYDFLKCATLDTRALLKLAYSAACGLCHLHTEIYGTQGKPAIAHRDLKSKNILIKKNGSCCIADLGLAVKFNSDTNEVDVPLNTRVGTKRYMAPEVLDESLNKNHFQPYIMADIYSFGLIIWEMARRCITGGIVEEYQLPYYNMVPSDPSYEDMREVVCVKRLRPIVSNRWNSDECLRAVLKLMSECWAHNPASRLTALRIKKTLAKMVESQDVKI", "assay": "Binding affinity to wild-type human partial length BMPR1A (Q214 to I532 residues) expressed in bacterial expression system assessed as residual binding level at 1 uM by Kinomescan method relative to control", "how_it_was_run": "as §2"}, "[4]": {"target": "Calcium/calmodulin-dependent protein kinase kinase 1 (Homo sapiens) (UniProt Q8N5S9)", "assay": "Binding affinity to wild-type human partial length CAMKK1 (R65 to E414 residues) expressed in bacterial expression system assessed as residual binding level at 1 uM by Kinomescan method relative to control", "how_it_was_run": "(§3)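 Kinome-wide competition binding screen against a panel of 468 purified kinases/mutants, with the test compound at a single concentration of 1 μM. Read-out is the relative binding activity of each kinase in the presence of compound.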"}, "[5]": {"target": "Dual specificity tyrosine-phosphorylation-regulated kinase 1A (Homo sapiens) (UniProt Q13627)", "assay": "Binding affinity to wild-type human partial length DYRK1A (H129 to S509 residues) expressed in mammalian expression system assessed as residual binding level at 1 uM by Kinomescan method relative to control"}, "[6]": {"tested_on": "Epidermal growth factor receptor (Homo sapiens), P00533 [L858R,T790M]", "assay": "Binding affinity to human partial length EGFR L858R/T790M double mutant (R669 to V1011 residues) expressed in mammalian expression system assessed as residual binding level at 1 uM by Kinomescan method relative to control", "how_it_was_run": "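Kinome-wide single-concentration binding screen (KINOMEscan) at 1 μM against a panel of 468 purified kinases and mutants. Read-out is relative binding of each kinase compared with control. Selectivity across the panel was summarised as an S(10) score.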"}, "[7]": {"target": "Ephrin type-B receptor 4 (Homo sapiens) (UniProt P54760)", "assay": "Binding affinity to wild-type human partial length EPHB4 (H585 to G892 residues) expressed in bacterial expression system assessed as residual binding level at 1 uM by Kinomescan method relative to control"}, "[8]": {"target": "Tyrosine-protein kinase Fyn (Homo sapiens) (UniProt P06241)", "assay": "Binding affinity to wild-type human partial length FYN (T243 to L534 residues) expressed in bacterial expression system assessed as residual binding level at 1 uM by Kinomescan method relative to control", "how_it_was_run": "as §3"}, "[9]": {"target": "Inhibitor of nuclear factor kappa-B kinase subunit alpha (Homo sapiens) (UniProt O15111)", "sequence (O15111 whole entry, the tested form may be a part)": "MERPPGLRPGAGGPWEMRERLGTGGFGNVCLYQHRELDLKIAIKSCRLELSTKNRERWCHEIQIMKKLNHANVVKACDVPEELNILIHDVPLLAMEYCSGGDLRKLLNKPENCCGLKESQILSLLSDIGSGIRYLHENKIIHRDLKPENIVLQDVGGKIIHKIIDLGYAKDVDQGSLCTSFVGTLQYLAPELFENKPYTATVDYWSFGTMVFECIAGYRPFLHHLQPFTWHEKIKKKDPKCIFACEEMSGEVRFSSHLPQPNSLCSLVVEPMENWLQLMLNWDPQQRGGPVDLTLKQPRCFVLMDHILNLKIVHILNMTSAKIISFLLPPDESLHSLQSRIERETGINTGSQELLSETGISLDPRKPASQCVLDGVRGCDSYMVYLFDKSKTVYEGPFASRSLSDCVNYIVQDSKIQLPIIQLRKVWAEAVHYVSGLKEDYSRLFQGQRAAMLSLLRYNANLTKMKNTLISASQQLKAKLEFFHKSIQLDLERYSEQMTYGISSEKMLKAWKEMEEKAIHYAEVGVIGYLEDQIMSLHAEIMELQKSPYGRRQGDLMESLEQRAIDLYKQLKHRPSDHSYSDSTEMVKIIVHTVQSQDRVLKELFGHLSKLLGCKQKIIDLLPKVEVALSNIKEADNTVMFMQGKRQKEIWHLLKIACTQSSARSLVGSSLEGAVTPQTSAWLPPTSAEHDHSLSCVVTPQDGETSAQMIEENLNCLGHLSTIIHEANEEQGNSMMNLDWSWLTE", "assay": "Binding affinity to wild-type human full length IKK-alpha (M1 to E745 residues) expressed in mammalian expression system assessed as residual binding level at 1 uM by Kinomescan method relative to control", "how_it_was_run": "as §1"}, "[10]": {"target": "Tyrosine-protein kinase JAK1 (Homo sapiens) (UniProt P23458)", "assay": "Binding affinity to wild-type human partial length JAK1 JH1 catalytic domain (V856 to K1154 residues) expressed in bacterial expression system assessed as residual binding level at 1 uM by Kinomescan method relative to control"}, "[11]": {"target": "Mast/stem cell growth factor receptor Kit (Homo sapiens, UniProt P10721)", "sequence (P10721 whole entry, the tested form may be a part)": "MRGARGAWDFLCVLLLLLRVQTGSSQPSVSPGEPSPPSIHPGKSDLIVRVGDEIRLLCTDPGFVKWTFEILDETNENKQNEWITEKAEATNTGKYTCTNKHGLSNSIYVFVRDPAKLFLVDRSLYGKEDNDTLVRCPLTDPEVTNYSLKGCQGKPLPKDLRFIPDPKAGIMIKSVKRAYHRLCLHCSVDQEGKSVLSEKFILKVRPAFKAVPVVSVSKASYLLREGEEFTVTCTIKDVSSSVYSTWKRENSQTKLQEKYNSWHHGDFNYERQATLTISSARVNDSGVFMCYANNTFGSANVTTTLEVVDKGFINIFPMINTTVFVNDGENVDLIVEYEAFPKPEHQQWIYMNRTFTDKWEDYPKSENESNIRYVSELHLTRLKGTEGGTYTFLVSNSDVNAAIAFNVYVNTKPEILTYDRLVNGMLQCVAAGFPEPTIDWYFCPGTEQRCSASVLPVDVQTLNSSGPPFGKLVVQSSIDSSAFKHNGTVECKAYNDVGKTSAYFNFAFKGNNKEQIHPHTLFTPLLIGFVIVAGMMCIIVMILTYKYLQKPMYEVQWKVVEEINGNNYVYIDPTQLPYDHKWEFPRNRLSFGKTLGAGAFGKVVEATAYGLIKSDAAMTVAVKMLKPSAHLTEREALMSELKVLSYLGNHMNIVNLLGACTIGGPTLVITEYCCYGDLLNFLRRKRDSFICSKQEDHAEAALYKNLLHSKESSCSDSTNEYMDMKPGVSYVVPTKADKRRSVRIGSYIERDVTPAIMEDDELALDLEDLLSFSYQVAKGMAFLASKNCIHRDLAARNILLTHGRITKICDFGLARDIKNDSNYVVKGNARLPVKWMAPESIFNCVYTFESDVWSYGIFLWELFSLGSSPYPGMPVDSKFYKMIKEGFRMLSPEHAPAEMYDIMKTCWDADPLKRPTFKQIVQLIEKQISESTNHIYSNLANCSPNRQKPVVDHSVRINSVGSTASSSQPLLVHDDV", "assay": "Binding affinity to wild-type human partial length autoinhibited KIT (Y545 to D952 residues) expressed in mammalian expression system assessed as residual binding level at 1 uM by Kinomescan method relative to control"}, "[12]": {"target": "Mitogen-activated protein kinase kinase kinase 13 (Homo sapiens) (UniProt O43283)", "assay": "Binding affinity to wild-type human full length LZK (M1 to W966 residues) expressed in mammalian expression system assessed as residual binding level at 1 uM by Kinomescan method relative to control", "how_it_was_run": "as §1"}, "[13]": {"target": "Mitogen-activated protein kinase kinase kinase kinase 5 (Homo sapiens) (UniProt Q9Y4K4)", "assay": "Binding affinity to wild-type human partial length MAP4K5 (M1 to P297 residues) expressed in bacterial expression system assessed as residual binding level at 1 uM by Kinomescan method relative to control"}, "[14]": {"target": "Cyclin-dependent kinase 15 (Homo sapiens) (UniProt Q96Q40)", "sequence (Q96Q40 whole entry, the tested form may be a part)": "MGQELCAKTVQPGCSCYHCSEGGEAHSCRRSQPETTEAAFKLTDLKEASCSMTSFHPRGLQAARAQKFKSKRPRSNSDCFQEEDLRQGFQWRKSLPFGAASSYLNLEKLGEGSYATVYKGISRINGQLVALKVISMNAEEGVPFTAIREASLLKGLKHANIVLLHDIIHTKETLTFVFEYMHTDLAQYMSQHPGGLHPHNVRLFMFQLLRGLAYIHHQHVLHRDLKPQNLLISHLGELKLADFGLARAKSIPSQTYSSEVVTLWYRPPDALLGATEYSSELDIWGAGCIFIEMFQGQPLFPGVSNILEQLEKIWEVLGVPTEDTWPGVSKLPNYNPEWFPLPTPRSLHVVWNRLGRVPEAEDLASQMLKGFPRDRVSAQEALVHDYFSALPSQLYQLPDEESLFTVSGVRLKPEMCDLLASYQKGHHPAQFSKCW", "assay": "Binding affinity to wild-type human full length PFTAIRE2 (M1 to W384 residues) expressed in bacterial expression system assessed as residual binding level at 1 uM by Kinomescan method relative to control", "how_it_was_run": "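KINOMEscan competition binding against 468 purified kinases/mutants, test compound at 1 µM; residual binding relative to control.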"}, "[15]": {"target": "Phosphatidylinositol 4,5-bisphosphate 3-kinase catalytic subunit beta isoform (Homo sapiens) (UniProt P42338)", "assay": "Binding affinity to wild-type human partial length PIK3CB (P118 to S1070 residues) expressed in mammalian expression system assessed as residual binding level at 1 uM by Kinomescan method relative to control"}, "[16]": {"target": "TGF-beta receptor type-2 (Homo sapiens) (UniProt P37173)", "sequence (P37173 whole entry, the tested form may be a part)": "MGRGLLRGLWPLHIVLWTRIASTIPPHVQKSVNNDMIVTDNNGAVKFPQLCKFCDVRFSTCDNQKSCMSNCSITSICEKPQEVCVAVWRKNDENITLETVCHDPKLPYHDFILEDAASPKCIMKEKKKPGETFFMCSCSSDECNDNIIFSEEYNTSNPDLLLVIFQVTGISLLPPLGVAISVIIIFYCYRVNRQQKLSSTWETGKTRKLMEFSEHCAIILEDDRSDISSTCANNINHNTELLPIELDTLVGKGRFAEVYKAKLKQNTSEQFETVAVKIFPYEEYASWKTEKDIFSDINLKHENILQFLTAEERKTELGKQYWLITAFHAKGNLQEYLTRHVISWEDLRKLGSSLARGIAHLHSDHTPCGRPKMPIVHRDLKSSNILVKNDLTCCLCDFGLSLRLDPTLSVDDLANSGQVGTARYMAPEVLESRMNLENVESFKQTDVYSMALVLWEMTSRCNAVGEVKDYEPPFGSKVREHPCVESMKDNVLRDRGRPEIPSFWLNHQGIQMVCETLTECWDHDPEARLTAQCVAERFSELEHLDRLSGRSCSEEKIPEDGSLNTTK", "assay": "Binding affinity to wild-type human partial length TGFBR2 (I218 to K567 residues) expressed in bacterial expression system assessed as residual binding level at 1 uM by Kinomescan method relative to control"}, "[17]": {"target": "Tyrosine-protein kinase receptor Tie-1 (Homo sapiens) (UniProt P35590)", "assay": "Binding affinity to wild-type human partial length TIE1 (T819 to A1138 residues) expressed in bacterial expression system assessed as residual binding level at 1 uM by Kinomescan method relative to control"}, "[18]": {"target": "Serine/threonine-protein kinase WNK3 (Homo sapiens) (UniProt Q9BYP7)", "sequence (Q9BYP7 whole entry, the tested form may be a part)": "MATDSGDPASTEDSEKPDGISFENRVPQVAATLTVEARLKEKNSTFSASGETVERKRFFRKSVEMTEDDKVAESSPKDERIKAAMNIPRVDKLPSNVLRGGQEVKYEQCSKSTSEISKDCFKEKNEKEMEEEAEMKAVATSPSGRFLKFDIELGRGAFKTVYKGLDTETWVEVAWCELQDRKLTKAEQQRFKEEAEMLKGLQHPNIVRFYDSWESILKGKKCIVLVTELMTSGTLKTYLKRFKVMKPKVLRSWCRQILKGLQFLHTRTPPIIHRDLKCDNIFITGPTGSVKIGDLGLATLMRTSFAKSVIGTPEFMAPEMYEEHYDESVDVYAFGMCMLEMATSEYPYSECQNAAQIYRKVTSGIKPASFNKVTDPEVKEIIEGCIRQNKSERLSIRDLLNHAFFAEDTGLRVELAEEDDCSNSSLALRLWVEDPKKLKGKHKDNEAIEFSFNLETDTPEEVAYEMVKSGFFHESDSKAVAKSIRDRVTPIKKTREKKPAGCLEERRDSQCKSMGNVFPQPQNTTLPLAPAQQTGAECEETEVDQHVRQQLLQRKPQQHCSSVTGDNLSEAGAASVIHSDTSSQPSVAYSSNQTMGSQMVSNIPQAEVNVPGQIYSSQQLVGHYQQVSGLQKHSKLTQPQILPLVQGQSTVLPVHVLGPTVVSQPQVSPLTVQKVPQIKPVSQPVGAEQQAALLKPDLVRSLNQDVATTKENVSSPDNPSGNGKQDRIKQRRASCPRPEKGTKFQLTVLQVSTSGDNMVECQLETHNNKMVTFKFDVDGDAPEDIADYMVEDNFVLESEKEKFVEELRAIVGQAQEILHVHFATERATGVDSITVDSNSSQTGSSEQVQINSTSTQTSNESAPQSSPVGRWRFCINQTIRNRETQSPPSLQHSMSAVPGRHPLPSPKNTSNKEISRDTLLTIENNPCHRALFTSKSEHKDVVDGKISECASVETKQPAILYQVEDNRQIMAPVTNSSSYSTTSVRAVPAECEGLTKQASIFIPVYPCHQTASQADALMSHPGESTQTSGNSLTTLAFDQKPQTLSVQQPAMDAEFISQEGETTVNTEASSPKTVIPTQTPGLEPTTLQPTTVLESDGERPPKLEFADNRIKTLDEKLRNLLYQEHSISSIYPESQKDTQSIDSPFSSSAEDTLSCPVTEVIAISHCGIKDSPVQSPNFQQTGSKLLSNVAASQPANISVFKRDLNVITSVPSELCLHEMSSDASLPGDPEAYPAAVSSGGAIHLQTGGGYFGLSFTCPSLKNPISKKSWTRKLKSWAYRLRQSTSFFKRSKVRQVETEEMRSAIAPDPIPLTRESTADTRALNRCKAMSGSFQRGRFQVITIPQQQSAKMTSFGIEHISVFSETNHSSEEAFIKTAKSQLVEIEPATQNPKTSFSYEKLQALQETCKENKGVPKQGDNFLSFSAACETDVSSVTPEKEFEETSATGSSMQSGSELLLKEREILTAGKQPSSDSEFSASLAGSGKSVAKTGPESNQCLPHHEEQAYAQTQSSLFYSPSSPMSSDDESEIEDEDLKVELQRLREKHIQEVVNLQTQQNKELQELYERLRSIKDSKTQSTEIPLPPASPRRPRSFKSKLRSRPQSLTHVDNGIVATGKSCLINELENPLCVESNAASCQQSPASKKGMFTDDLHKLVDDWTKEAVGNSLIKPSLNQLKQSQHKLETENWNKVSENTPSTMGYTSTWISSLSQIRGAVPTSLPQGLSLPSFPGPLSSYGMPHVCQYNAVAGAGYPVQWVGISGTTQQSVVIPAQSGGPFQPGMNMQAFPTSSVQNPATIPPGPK", "assay": "Binding affinity to wild-type human partial length WNK3 (M1 to D434 residues) expressed in mammalian expression system assessed as residual binding level at 1 uM by Kinomescan method relative to control"}, "[19]": {"assay": "Apparent volume of distribution in Sprague-Dawley rat at 1 mg/kg, iv", "format": "ADME, organism-based", "details": "in vivo, read-out: Vz"}, "[20]": {"target": "Platelet-derived growth factor receptor alpha (Homo sapiens, UniProt P16234)", "assay": "Inhibition of PDGFRalpha autophosphorylation at Y1018 residue in human EOL-1 cells up to 300 nM after 2 hrs by Western blot analysis", "format": "cell-based"}, "[21]": {"tested_on": "NCI-H1703", "assay": "Induction of apoptosis in human NCI-H1703 cells assessed as cleaved PARP expression level after 72 hrs in presence of PDGF-AA by Western blot analysis", "format": "functional, cell-based", "how_it_was_run": "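Cells exposed to compound or DMSO for the stated periods, then lysed and immunoblotted for PARP and caspase-3 cleavage, with β-actin as loading control. NCI-H1703 stimulation used PDGF AA at 100 ng/mL.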"}},
  "note": "Active and inactive are the calls of the source. The rule behind the calls is not given here.",
  "data": [
    {"molecule": "Cc1ccc(NC(=O)c2ccc(CN(CCN(C)C)C(=O)c3cccnc3)cc2)cc1Nc1nccc(-c2cccnc2)n1", "values": [
      {"measurement": "Activity", "setting": "[1]", "value": 74, "unit": "%"},
      {"measurement": "Activity", "setting": "[2]", "value": 100, "unit": "%"},
      {"measurement": "Activity", "setting": "[3]", "value": 100, "unit": "%"},
      {"measurement": "Activity", "setting": "[4]", "value": 92, "unit": "%"},
      {"measurement": "Activity", "setting": "[5]", "value": 100, "unit": "%"},
      {"measurement": "Activity", "setting": "[6]", "value": 94, "unit": "%"},
      {"measurement": "Activity", "setting": "[7]", "value": 90, "unit": "%"},
      {"measurement": "Activity", "setting": "[8]", "value": 80, "unit": "%"},
      {"measurement": "Activity", "setting": "[9]", "value": 95, "unit": "%"},
      {"measurement": "Activity", "setting": "[10]", "value": 100, "unit": "%"},
      {"measurement": "Activity", "setting": "[11]", "value": 100, "unit": "%"},
      {"measurement": "Activity", "setting": "[12]", "value": 100, "unit": "%"},
      {"measurement": "Activity", "setting": "[13]", "value": 97, "unit": "%"},
      {"measurement": "Activity", "setting": "[14]", "value": 87, "unit": "%"},
      {"measurement": "Activity", "setting": "[15]", "value": 100, "unit": "%"},
      {"measurement": "Activity", "setting": "[16]", "value": 100, "unit": "%"},
      {"measurement": "Activity", "setting": "[17]", "value": 93, "unit": "%"},
      {"measurement": "Activity", "setting": "[18]", "value": 100, "unit": "%"},
      {"measurement": "Vd", "setting": "[19]", "value": 5.98, "unit": "L/kg"},
      {"measurement": "inhibition", "setting": "[20]", "value": "Active"},
      {"measurement": "Activity", "setting": "[21]", "value": "Active"}
    ]}
  ]
}
